Data reported in article PMC2933309 (Cancer biology & therapy, 2010).
“Also recorded” adds a separate entry of the source.

Assays:
[1] = test system: glioma tumor; settings: mice; cited from earlier work
[2] = test system: cell motility; settings: 0.1 to 1.0 µM; cited from earlier work
[3] = test system: adherent cell proliferation; settings: 1.0 µM; cited from earlier work
[4] = test system: MDA-MB-231 orthotopic tumors; experiment: Orthotopic MDA-MB-231 tumor growth; type: in vivo, SCID mice; settings: 0.5 mg/ml ad libitum, Day 27 (15 days of administration)
[5] = test system: 4T1 tumor blood vessels (CD31); experiment: Anti-CD31 staining of 4T1 orthotopic tumors; type: in vivo, Balb/c mice; settings: 150 mg/kg p.o. b.i.d.
[6] = target: FAK Tyr-397 phosphorylation (pY397 FAK) (Mus musculus, UniProt P34152); experiment: Immunoblotting of tumor FAK Tyr-397 phosphorylation in 4T1 tumors; type: in vivo, Balb/c mice
[7] = test system: carcinoma cells in three-dimensional culture; settings: 0.1 µM; cited from earlier work
[8] = target: FAK pY397 phosphorylation (Homo sapiens, UniProt Q05397); experiment: Immunoblotting of FAK pY397 in MDA-MB-231 tumors; type: in vivo; settings: 0.5 mg/ml ad libitum
Outline: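 From day 12 (palpable tumors), mice drank 5% sucrose or 0.5 mg/ml compound in 5% sucrose ad libitum. Tumor growth was followed to Day 70; final tumors were weighed and lysed for immunoblot of the FAK pY397 to total FAK ratio (n=11 control, 13 treated).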

[9] = test system: 4T1 lung metastases; experiment: Spontaneous 4T1 breast to lung metastasis; type: in vivo, Balb/c mice; settings: 150 mg/kg p.o. b.i.d. for 15 days
[10] = Body weight and toxicity in mouse studies; type: in vivo
[11] = Pharmacokinetic; type: in vivo, Balb/c mice; settings: plasma; for Cmax: mice
[12] = Water solubility; type: physicochemical
[13] = test system: 4T1 orthotopic breast carcinoma tumors; experiment: Orthotopic 4T1 breast carcinoma tumor growth; type: in vivo, Balb/c mice
[14] = test system: suspended MDA-MB-231 cells; experiment: Apoptosis assay; type: cell-based, human; settings: concentrations up to 10 µM, within 6 h
Outline: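 Suspended MDA-MB-231 cells exposed to test compound or DMSO for 1 h or 6 h, then stained with FITC-annexin V for 30 min and analysed by flow cytometry within 1 h. Quadrant gates were set from autofluorescence (negative) and staurosporine 1 µM (positive) controls. Apoptosis is the percent of annexin V-positive cells.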

[15] = PND-1186 levels in tumor samples by HPLC and mass spectroscopy; type: in vivo, Balb/c mice; settings: for maximal PND-1186 in tumors / time to maximal PND-1186 in tumors: subcutaneous 4T1 tumors
[16] = test system: TNFα-stimulated IL-6 production in 4T1 cells; experiment: IL-6 ELISA of TNFα-stimulated 4T1 cells; type: cell-based, murine; settings: 0.25 to 1.0 µM, TNFα 10 ng/ml, 24 h
[17] = test system: p130Cas Tyr-410 phosphorylation (pY410Cas); experiment: Immunoblotting of tumor p130Cas Tyr-410 phosphorylation in 4T1 tumors; type: in vivo, Balb/c mice
[18] = test system: pY118 paxillin; experiment: Immunoblotting of pY118 paxillin in orthotopic 4T1 tumors; type: in vivo, Balb/c mice; settings: 0.5 mg/ml ad libitum
[19] = test system: Src activity; settings: adherent or suspended 4T1 cells; cited from earlier work
[20] = test system: MDA-MB-231 cells in lungs; experiment: Experimental metastasis assay; type: in vivo, nude mice; settings: 150 mg/kg p.o. pre-administered, 1 and 6 h after cell injection
[21] = test system: tumor-associated splenomegaly; experiment: Spleen weight in 4T1 tumor-bearing mice; type: in vivo, Balb/c mice
[22] = test system: prostate carcinoma cells; settings: in vitro; cited from earlier work
[23] = test system: subcutaneous human tumor xenografts; settings: oral administration; lung, prostate, pancreatic, glioma, colon, breast; cited from earlier work
[24] = test system: lung carcinoma xenografts; settings: cited from earlier work
[25] = 0.5 mg/ml ad libitum, orthotopic 4T1 tumors

FAK Tyr-397 phosphorylation (pY397 FAK), sequence (P34152 whole entry): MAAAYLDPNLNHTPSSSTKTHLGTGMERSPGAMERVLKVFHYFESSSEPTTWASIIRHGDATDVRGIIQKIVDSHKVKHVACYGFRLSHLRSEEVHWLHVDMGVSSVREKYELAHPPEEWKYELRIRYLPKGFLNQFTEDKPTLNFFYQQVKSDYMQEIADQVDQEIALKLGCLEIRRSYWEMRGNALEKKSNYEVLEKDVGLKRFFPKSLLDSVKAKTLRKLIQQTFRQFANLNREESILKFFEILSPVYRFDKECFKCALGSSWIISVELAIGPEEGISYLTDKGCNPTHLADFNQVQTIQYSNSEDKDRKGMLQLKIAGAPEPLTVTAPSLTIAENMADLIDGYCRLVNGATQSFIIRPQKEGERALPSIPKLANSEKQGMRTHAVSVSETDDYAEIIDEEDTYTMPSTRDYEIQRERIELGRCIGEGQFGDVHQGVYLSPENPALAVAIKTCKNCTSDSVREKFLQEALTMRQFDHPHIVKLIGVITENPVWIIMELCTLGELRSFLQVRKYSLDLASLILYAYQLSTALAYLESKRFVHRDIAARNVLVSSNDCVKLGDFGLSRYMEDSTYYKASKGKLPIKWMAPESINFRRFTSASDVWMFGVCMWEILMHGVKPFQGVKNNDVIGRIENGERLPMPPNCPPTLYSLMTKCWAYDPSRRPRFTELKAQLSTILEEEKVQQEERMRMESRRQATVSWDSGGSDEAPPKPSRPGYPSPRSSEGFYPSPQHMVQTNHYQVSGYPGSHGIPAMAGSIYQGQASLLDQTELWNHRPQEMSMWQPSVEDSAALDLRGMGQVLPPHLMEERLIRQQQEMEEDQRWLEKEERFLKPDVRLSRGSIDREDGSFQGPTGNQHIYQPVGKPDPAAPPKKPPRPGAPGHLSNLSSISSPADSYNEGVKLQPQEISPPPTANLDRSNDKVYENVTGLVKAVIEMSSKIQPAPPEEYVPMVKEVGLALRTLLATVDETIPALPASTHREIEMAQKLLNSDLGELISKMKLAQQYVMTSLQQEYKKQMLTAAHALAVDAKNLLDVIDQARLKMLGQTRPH
FAK pY397 phosphorylation, sequence (Q05397 whole entry): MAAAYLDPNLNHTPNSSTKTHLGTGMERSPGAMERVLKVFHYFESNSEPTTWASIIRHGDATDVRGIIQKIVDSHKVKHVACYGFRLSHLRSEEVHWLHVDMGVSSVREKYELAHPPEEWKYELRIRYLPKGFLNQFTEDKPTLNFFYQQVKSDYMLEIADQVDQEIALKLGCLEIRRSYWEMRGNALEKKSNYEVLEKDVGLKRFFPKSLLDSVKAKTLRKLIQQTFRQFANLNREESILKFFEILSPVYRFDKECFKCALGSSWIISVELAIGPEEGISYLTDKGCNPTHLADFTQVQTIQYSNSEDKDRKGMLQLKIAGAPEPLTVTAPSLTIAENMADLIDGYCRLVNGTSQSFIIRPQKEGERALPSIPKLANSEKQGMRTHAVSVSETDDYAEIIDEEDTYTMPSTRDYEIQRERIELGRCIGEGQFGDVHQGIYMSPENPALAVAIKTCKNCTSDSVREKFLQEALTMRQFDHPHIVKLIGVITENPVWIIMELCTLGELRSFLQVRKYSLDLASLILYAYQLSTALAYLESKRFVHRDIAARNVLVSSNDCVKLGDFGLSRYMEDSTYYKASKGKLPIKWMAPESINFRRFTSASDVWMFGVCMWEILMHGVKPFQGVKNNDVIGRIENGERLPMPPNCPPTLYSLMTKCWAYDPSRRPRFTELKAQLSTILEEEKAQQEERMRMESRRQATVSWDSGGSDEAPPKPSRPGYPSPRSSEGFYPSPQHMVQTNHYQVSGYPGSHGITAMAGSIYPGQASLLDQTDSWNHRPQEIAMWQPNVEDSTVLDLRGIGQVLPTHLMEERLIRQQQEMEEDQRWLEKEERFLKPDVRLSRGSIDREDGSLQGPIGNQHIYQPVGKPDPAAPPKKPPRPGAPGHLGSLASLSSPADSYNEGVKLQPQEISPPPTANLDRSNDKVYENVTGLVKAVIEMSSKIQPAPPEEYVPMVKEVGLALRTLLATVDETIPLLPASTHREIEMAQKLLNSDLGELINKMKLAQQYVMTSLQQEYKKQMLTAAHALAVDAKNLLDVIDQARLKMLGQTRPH

CNC(=O)c1ccccc1Nc1nc(Nc2ccc(N3CCOCC3)cc2OC)ncc1Cl [TAE-226]
glioma tumor growth [1]: can prevent glioma tumor growth in mice

CNC(=O)c1ccccc1Nc1cc(Nc2ccc(N3CCOCC3)cc2OC)ncc1C(F)(F)F [PND-1186]
cell motility [2]: prevents cell motility in a dose-dependent fashion
adherent cell proliferation [3]: limited inhibitory effects on adherent cell proliferation
tumor size by caliper measurements versus control [4]: control tumors were significantly larger
vascular differences by anti-CD31 staining [5]: no major vascular differences
FAK pY397 phosphorylation in primary 4T1 tumors [6, 25]: sufficient to inhibit
tumor FAK pY397 phosphorylation at 12 h ([6]; 30 mg/kg single i.p., subcutaneous 4T1 tumors, 12 h): not significantly inhibited
carcinoma cell apoptosis under three-dimensional culture conditions [7]: selectively promotes carcinoma cell apoptosis
FAK pY397 phosphorylation in MDA-MB-231 tumors [8]: significantly reduce
mice with high lung metastatic burden [9]: no mice with a high metastatic burden
toxicity or weight loss ([10]; 0.5 mg/ml ad libitum administration): no signs of toxicity or weight loss; also recorded: without toxicity or weight loss
effect on total body weight ([10]; 150 mg/kg p.o. b.i.d., 4T1 tumor-bearing Balb/c mice): without affects on total body weight
Cmax ([11]; 30 mg/kg i.p.): 34.8 µM
bioavailability ([11]; Balb/c, mouse, ip, 30 mg/kg): 31.1%
bioavailability ([11]; Balb/c, mouse, ip, 100 mg/kg): 42.2%
Cmax ([11]; Balb/c, mouse, ip, 100 mg/kg, CMAX, 100 mg/kg i.p.): 117 µM
concentration at 7 days ([11]; Balb/c, mouse, oral, 0.5 mg/ml): 1.2 µM
bioavailability ([11]; Balb/c, mouse, po, 150 mg/kg): 14.8%
solubility [12]: > 20 mg/mL
tumor size by caliper measurements versus control ([13]; 0.5 mg/ml ad libitum, Day 13): tumor size was significantly different
reduction of final tumor volume compared to vehicle control ([13]; 150 mg/kg p.o. b.i.d., 16 days): 3 fold
tumor volume compared to vehicle control ([13]; 150 mg/kg p.o. b.i.d., Day 7): significantly reduced tumor volume
MDA-MB-231 apoptosis by annexin V binding [14]: did not promote MDA-MB-231 apoptosis
maximal PND-1186 in tumors ([15]; 30 mg/kg single i.p.): 0.75 µg/g
time to maximal PND-1186 in tumors ([15]; 30 mg/kg single i.p.): ≤ 1 h
maximal PND-1186 in tumors ([15]; 100 mg/kg single i.p.): 16.1 µg/g
time to maximal PND-1186 in tumors ([15]; 100 mg/kg single i.p.): ≤ 1 h
concentration at 7 days ([15]; Balb/c, mouse, tumor, oral, 0.5 mg/ml): 522 ng/g
IL-6 release [16]: inhibited IL-6 release in a dose-dependent manner
p130Cas pY410 phosphorylation in primary 4T1 tumors [17, 25]: sufficient to inhibit
p130Cas Tyr-410 phosphorylation (pY410Cas) in tumors ([17]; 100 mg/kg single i.p., subcutaneous 4T1 tumors, by 3 h): significantly reduced
pY118 paxillin phosphorylation in tumors [18]: inhibited
Src activity [19]: does not inhibit Src activity
accumulation of tumor cells in the lungs [20]: significantly inhibited the accumulation of tumor cells in the lungs
spleen size ([21]; 0.5 mg/ml ad libitum): of normal size
spleen appearance ([21]; 150 mg/kg p.o. b.i.d.): healthy and indistinguishable from non-treated, non-tumor bearing mice
spleen weight, vehicle-treated over PND-1186-treated mice ([21]; 150 mg/kg p.o. b.i.d.): > 2 fold

CS(=O)(=O)c1cccc(CNc2nc(Nc3ccc4c(c3)CCC(=O)N4)ncc2C(F)(F)F)c1 [PF-573,228]
prostate carcinoma cell motility [22]: prevented prostate carcinoma cell motility in vitro

CN(c1ncccc1CNc1nc(Nc2ccc3c(c2)CC(=O)N3)ncc1C(F)(F)F)S(C)(=O)=O [PF-562,271]
growth of subcutaneous human tumor xenografts [23]: reduces the growth
tumor microvessel density [24]: reduced tumor microvessel density
